Assays:
BLT2 [1] = target: T1, BLT2 (Homo sapiens, UniProt Q9NPC1); conditions: cited from earlier work
T1 sequence (Q9NPC1 1-358): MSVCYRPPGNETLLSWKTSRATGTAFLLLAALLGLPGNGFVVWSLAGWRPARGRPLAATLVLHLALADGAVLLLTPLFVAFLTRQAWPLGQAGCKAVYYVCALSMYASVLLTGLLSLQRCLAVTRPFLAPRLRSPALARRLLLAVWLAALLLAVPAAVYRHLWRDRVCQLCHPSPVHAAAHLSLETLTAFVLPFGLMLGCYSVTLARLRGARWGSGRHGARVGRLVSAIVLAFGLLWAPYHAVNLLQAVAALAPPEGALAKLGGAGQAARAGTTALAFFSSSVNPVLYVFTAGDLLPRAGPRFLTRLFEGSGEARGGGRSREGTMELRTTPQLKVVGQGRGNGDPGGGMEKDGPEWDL

mouse BLT2 = target: T2, mouse BLT2 (Mus musculus, UniProt Q9JJL9); experiment: IP accumulation assay in cells cotransfected with mouse BLT2 and G14; format: cell-based
T2 sequence (Q9JJL9 1-360): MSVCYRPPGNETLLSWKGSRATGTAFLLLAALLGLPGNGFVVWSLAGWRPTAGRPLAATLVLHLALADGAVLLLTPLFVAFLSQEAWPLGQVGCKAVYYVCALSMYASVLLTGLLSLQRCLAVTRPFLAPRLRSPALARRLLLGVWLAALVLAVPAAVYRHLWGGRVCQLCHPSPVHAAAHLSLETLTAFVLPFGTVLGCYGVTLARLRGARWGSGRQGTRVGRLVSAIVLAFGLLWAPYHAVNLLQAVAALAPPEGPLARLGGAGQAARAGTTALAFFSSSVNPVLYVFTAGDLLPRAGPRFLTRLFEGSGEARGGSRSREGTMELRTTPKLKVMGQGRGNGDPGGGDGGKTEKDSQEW

platelets = experiment: Platelet aggregation; format: cell-based; conditions: unpublished data
BLT2 [2] = target: T1, BLT2; experiment: cAMP assay; format: cell-based
human BLT1 [3] = target: T3, human BLT1 (Homo sapiens, UniProt Q15722); experiment: cAMP assay; format: cell-based; conditions: CHO-BLT1 cells, 50 μM forskolin
T3 sequence (Q15722 whole entry): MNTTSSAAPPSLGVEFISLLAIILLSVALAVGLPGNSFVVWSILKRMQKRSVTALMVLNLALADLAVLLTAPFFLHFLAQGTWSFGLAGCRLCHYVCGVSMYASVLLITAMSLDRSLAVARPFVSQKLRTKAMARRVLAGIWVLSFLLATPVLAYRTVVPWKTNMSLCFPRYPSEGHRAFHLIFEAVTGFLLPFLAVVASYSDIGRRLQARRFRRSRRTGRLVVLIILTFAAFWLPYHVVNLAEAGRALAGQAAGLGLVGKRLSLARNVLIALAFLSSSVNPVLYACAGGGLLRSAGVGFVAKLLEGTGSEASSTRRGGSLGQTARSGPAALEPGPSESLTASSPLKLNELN

mouse BMMCs = experiment: Chemotaxis; format: cell-based
Summary of the method: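 BMMCs from WT, BLT1-KO and BLT2-KO mice (knockouts backcrossed to BALB/c for 10 generations) grown in RPMI 1640 with 10% fetal calf serum, 0.1 mM nonessential amino acids and 50% WEHI-3 cell-conditioned medium; maturation checked by flow cytometry. Migration toward test compound measured; stem cell factor (via c-kit) as positive control.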

BLT2 [4] = target: T1, BLT2; experiment: Boyden chamber chemotaxis assay of CHO-BLT2 cells; format: cell-based; conditions: for concentration required for maximal chemotaxis: Boyden chamber
BLT2 [5] = target: T1, BLT2; experiment: IP accumulation assay in COS-7 cells coexpressing BLT2 and G14; format: cell-based
BLT2 [6] = target: T1, BLT2; experiment: Cytosensor microphysiometer assay in CHO-BLT2 cells; format: cell-based
Summary of the method: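 CHO cells stably expressing BLT2, with BLT1 and mock transfectants alongside. Proton flux recorded by cytosensor microphysiometer on exposure to lipid extracts from rat, mouse or platelet sources, or to 1-min RP-HPLC fractions (MeOH/H2O/AcOH 70:30:0.01). ATP served as control for endogenous purinergic receptors.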

human BLT1 [7] = target: T3, human BLT1; experiment: Intracellular calcium mobilization in CHO-BLT1 cells; format: cell-based; conditions: concentrations as high as 3.3 μM
human BLT1 [8] = target: T3, human BLT1; experiment: Boyden chamber chemotaxis assay of CHO-BLT1 cells; format: cell-based
BLT2 [9] = target: T1, BLT2; experiment: [3H]LTB4 displacement assay, membrane preparations of CHO-BLT2 cells; format: binding

Compound | agonist activity at BLT2 (BLT2 [1]) | migration of BMMCs (mouse BMMCs; BMMCs from BLT1-KO mice) | migration of BMMCs (mouse BMMCs; BMMCs from WT mice) | concentration required for maximal chemotaxis (BLT2 [4]) | migration of BMMCs (mouse BMMCs; BMMCs from BLT2-KO mice) | further results
CCCCC/C=C\C[C@H](O)/C=C/C=C\C/C=C\CCCC(=O)O [12-HETE] | weak agonists | – | – | – | – | –
CCCCC[C@H](O)/C=C/C=C/C/C=C\CCCC(=O)O [12-HHT, 12(S)-hydroxyheptadeca-5Z, 8E, 10E–trienoic acid] | – | migrated in response to 12-HHT | migrated in response to 12-HHT | 30 nM | – | activation of mouse BLT2 by IP accumulation (mouse BLT2): activated mouse BLT2; agonistic activity in platelet aggregation (platelets): did not display agonistic activity; IC50 (BLT2 [2]): 1 nM; adenylyl cyclase inhibition (human BLT1 [3]): had no effect; EC50 (BLT2 [5]): 5.4 nM; activation of BLT2 in the cytosensor assay (BLT2 [6]): able to activate BLT2; calcium mobilization (human BLT1 [7]): failed to induce calcium mobilization; chemotaxis (human BLT1 [8]): failed to induce chemotaxis; IC50 (BLT2 [9]): 2.8 nM
CCCCC[C@H](O)/C=C/C=C\C/C=C\C/C=C\CCCC(=O)O [15-HETE] | weak agonists | – | – | – | – | –
CCCCC/C=C\C[C@@H](O)/C=C/C=C/C=C\[C@@H](O)CCCC(=O)O [LTB4, 5(S), 12(R)-dihydroxy-6, 14-cis-8, 10-trans-eicosatetraenoic acid] | – | – | migrated in response to LTB4 | > 1,000 nM | migrated in response to LTB4 | –
SCF: stem cell factor, positive control inducing chemotaxis through the c-kit receptor | – | induced robust chemotaxis | induced robust chemotaxis | – | induced robust chemotaxis | –
pertussis toxin | – | – | – | – | – | effect of pretreatment on 12-HHT-dependent adenylyl cyclase inhibition (BLT2 [2]; CHO-BLT2 cells, pretreatment): completely blocked; effect of pretreatment on 12-HHT-induced chemotaxis (BLT2 [4]; pretreatment): completely abolished
